Kir21 inh: Kir2.1 (mouse) channel inhibition; P35561; HEK293-Kir2.1, FluxOR thallium flux fluorescence; hits give low values; B-score at 10 µM; hit rate 0.85% among 310,000;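 active means fluorescence ratio B-score at or below minus 3 SD of library scores, with starting-brightness B-score within 2 SD, cut at about -4.2 in these data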;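 further: channel flux triggered by added potassium and thallium sulfate stimulus; B-score of peak minus minimum fluorescence over baseline after thallium stimulus; more negative B-score means stronger Kir2.1 block with less thallium influx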
KCNK3 inh: human KCNK3 channel inhibition, primary screen | CHO-KCNK3 thallium flux, FluxOR fluorescence; hits give low values | B-score at 10 µM | hit rate 0.84% among 340,000;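 active means B-score under library mean minus 4 SD, starting fluorescence ratio at most library mean plus 5 SD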;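 further: more negative B-score means stronger inhibition of thallium flux through KCNK3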
KCNK9 block: human KCNK9 channel inhibition; AID 488922; HEK293 KCNK9, FluxOR thallium flux fluorescence; hits give low values; hit rate 1.2% among 310,000; Q9NPC2; B-score at 10 µM;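 active means ratio B-score over 3 SD below the library mean, with starting fluorescence within 5 SD of its mean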;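 further: negative B-score means less thallium flux so channel inhibition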
KCNQ1 act: human KCNQ1 channel potentiation or activation; CHO-K1 KCNQ1, thallium flux FluxOR fluorescence; hits give high values; hit rate 0.35% among 310,000; P51787; B-score at 10 µM;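 active means fluorescence ratio B-score, a plate-corrected score, at least three library SD, with initial intensity B-score within 5 SD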
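Test system: CHO-K1 cells stably expressing KCNQ1 / Medium: assay buffer / Also added: depolarizing K+/Tl+ stimulus, K2SO4 and Tl2SO4 each 12.5 mM in 5x stock / Incubation: 90 min dye loading and 20 min compound exposure, both at room temperature / Signal: thallium influx via FluxOR fluorescence, kinetic imaging / Evaluation: B score of baseline-normalized fluorescence ratio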
KCNQ1 inh: inhibitors of human KCNQ1 potassium channel | P51787 | CHO-K1 KCNQ1, FluxOR thallium flux fluorescence; hits give high values | B-score at 10 µM | hit rate 1.3% among 310,000 | AID 2642;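 active means compounds whose thallium flux B-score, printed positive for inhibition, exceeds three library SD while starting fluorescence stays within three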;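 further: channel opened by potassium depolarization with thallium stimulus after 20 min compound exposure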
hERG protect: hERG (human) protection from proarrhythmic block; Q12809; CHO-hERG, FluxOR thallium flux, dofetilide IC70 present; activation (rescue from dofetilide block), less the hit threshold, % at 10 µM; hit rate 0.51% among 310,000; AID 1511;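 active means activation above the mean of controls blocked by dofetilide plus 5 SD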;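 further: thallium influx through hERG after potassium depolarization seen as dye fluorescence rise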
KCNQ1 inh valid: reconfirmed blocker of the human KCNQ1 potassium channel; shares compounds with KCNQ1 inh; KCNQ1 cell line, FluxOR thallium flux fluorescence; inhibition, % at 10 µM; hit rate 93% among 1,600; AID 588353;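 active means primary screen active, with duplicate mean exceeding buffer control mean plus 3 SD of buffer wells, cut at about 28% in these data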;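 further: 0% = buffer control ratio and 100% = XE991 inhibitor control ratio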
CHO Tl flux: activity in parental CHO cells lacking KCNQ1. fluorescence ratio (Tl flux) at 10 µM. AID 588366. parental CHO-K1, FluxOR thallium flux fluorescence ratio; hits give low values; zero means no signal rise above baseline. hit rate 21% among 1,600. shares compounds with KCNQ1 inh;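 active means mean of duplicate thallium-flux fluorescence ratios in parental host cells more than 5 SD below the buffer control mean, cut at about 0.38 in these data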;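 further: ratio is peak minus minimum fluorescence divided by baseline fluorescence; actives read low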
KCNQ1 APC inh: human KCNQ1 inhibition validated by electrophysiology; hit rate 20% among 490; KCNQ1-CHO cells, automated patch clamp current; shares compounds with KCNQ1 inh; calls only at 10 µM; AID 624120;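 active means KCNQ1 current drop exceeding 3 SD of negative control wells, seen in both duplicate runs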;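 further: steady state current during a 2 s step from -80 to +40 mV; negative values mean current inhibition and positive values mean potentiation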
KCNQ2 spec: KCNQ1 inhibitor that also blocks rat KCNQ2 channel; shares compounds with KCNQ1 inh; KCNQ2 cells, FluxOR thallium flux fluorescence; inhibition, % at 10 µM; hit rate 71% among 1,600; AID 651746;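 active means mean percent inhibition of the KCNQ2 thallium signal more than 5 SD above the buffer-only control wells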;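 further: KCNQ2 expressed in CHO cells; 0% = buffer control wells and 100% = XE-991 inhibitor control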
KCNQ1 KCNE1 spec: KCNQ1 inhibitor that also blocks human KCNQ1/KCNE1 channel. shares compounds with KCNQ1 inh. KCNQ1/KCNE1 cells, FluxOR thallium flux fluorescence. inhibition, % at 10 µM. hit rate 77% among 1,600. AID 652147;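 active means mean percent inhibition of duplicate wells above the buffer-only control mean plus 3 SD of those controls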;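 further: 0% = buffer only wells and 100% = XE-991 inhibitor control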
The depositor's hits bear a star; i = inactive; . = no result shown; + = active, no number. Rows were chosen to be rich in hits. Some 3.7% of all compounds tested hit in one or more screens of this group.

SMILES	Kir21 inh	KCNK3 inh	KCNK9 block	KCNQ1 act	KCNQ1 inh	hERG protect	KCNQ1 inh valid	CHO Tl flux	KCNQ2 spec	KCNQ1 KCNE1 spec	others
Cc1ccc(NC(=O)Nc2ccc(F)c(Cl)c2)cc1	0.41	i	i	i	8*	-15.4	78.0*	0.519	i	43.5%*
CCOc1cc(C(=O)Nc2cccc(OCC(=O)N3CCOCC3)c2)cc(OCC)c1OCC	-3.14	i	i	i	i	-8.1	.	.	.	.
CCn1c(C)c(C)c2cc(C(=O)N3CCc4ccccc4C3)ccc21	0.78	i	i	i	7*	-7.6	114.0*	0.381	113.0%*	62.0%*	KCNQ1 APC inh=i
CC1CCCCN1C(=O)CCS(=O)(=O)c1cccc2nonc12 (configuration not stated)	-1.3	i	i	i	i	-8.6	.	.	.	.
Fc1ccccc1CN1CCCN(C(=S)Nc2cccc(Cl)c2)C1	-0.01	i	i	i	7*	-7.9	47.0*	0.479	72.7%*	i
Cc1ccc(NC(=O)c2cc3ccccc3oc2=N)cc1	0.66	i	i	i	i	-4.9	.	.	.	.
CCN(CC(=O)Nc1ccccc1OC)C(=O)CSCc1ccc(C)cc1	.	i	.	.	.	.	.	.	.	.
Cc1ccc(C)c(NC(=O)c2cc(-c3cccnc3)nc3ccccc23)c1	0.68	i	i	i	7*	-4.9	61.5*	0.467	97.0%*	43.5%*
COc1cc(OC)cc(C(=O)Nc2ccc(-c3nc4ccccc4o3)cc2)c1	0.03	i	i	i	10*	-7.4	129.5*	0.403	89.0%*	69.0%*	KCNQ1 APC inh=i
COc1ccccc1C(=O)Nc1cccc(SC)c1	1.03	i	i	i	i	-16.9	.	.	.	.
COc1cc(OC)cc(OC(=O)C2CCN(S(=O)(=O)c3ccc(OC)c(OC)c3)CC2)c1	1.46	i	i	i	i	-8.9	.	.	.	.
CC(CCc1ccccc1)NC(=O)c1ccc(NC(=O)c2ccccc2)cc1 (configuration not stated)	1.3	i	i	i	7*	-8.3	67.0*	0.522	i	66.0%*
CCC(C)c1ccc(NC(=S)NCc2ccccc2OC)cc1 (configuration not stated)	2.36	i	i	i	9*	-23.0	61.5*	0.523	69.3%*	65.5%*
COc1cccc(-c2csc(N3CCN(C(=O)NC45CC6CC(CC(C6)C4)C5)CC3)n2)c1	0	i	i	i	8*	-10.8	102.5*	0.434	106.0%*	136.0%*
COC(=O)C1CCN(S(=O)(=O)CCNC(=O)c2ccc3c(c2)OCO3)CC1	-0.13	i	i	i	i	-12.6	.	.	.	.
O=C(Nc1ccc(OC(F)F)c(Cl)c1)Nc1ccc2c(c1)OCO2	-1.57	i	i	i	7*	-3.1	83.5*	0.45	i	i
Cc1cc(C)cc(NC(=O)CSc2nc3ccccc3nc2N2CCCCC2)c1	0.35	i	i	i	6*	-9.4	68.5*	0.463	92.0%*	86.0%*
CC12CCC(=O)N1C(C(=O)NNC(=O)COc1cccc(C(F)(F)F)c1)CS2 (configuration not stated)	1.12	i	i	i	i	-14.8	.	.	.	.
Cn1nc(C(C)(C)C)cc1NC(=O)Nc1ccc(Cl)cc1	1.93	i	i	i	7*	-17.1	83.0*	0.462	i	i
O=C(NC(=S)N1CCN(c2ccc(Cl)cc2[N+](=O)[O-])CC1)c1ccco1	-0.05	i	i	i	i	-3.4	.	.	.	.
CCCCn1c(N)c(N(CCOC)C(=O)CCCn2c(=O)oc3ccccc32)c(=O)[nH]c1=O	.	i	.	.	.	.	.	.	.	.
O=C(Nc1cccnc1)Nc1ccc(F)c(Cl)c1	0.71	i	i	i	6*	-19.5	0.0	0.557	i	i
Cc1cccc(N2C(=O)CC(N3CCC(c4nc5ccccc5[nH]4)CC3)C2=O)c1 (configuration not stated)	-0.47	i	i	i	i	-11.8	.	.	.	.
O=C(Nc1ccc(OC(F)(F)F)cc1)Oc1ccccc1N1CCCCC1	-0.99	i	i	i	9*	-18.7	82.5*	0.476	i	40.5%*
CC(=O)Oc1ccccc1C(=O)C=Cc1cccc([N+](=O)[O-])c1	.	i	.	.	.	.	.	.	.	.
SMILES	Kir21 inh	KCNK3 inh	KCNK9 block	KCNQ1 act	KCNQ1 inh	hERG protect	KCNQ1 inh valid	CHO Tl flux	KCNQ2 spec	KCNQ1 KCNE1 spec	others
Clc1ccc(-c2nc(N3CCCCC3)nc3ccccc23)cc1	1.46	i	i	i	8*	-6.8	132.5*	0.436	85.0%*	197.0%*	KCNQ1 APC inh=+
Cc1ccc(S(=O)(=O)N(CC(=O)NCC2CCCO2)Cc2cccc(C)c2)cc1 (configuration not stated)	-0.69	i	i	i	i	-10.8	.	.	.	.
CC(C)(C)c1ccc(OCCC(=O)OCC(=O)N2c3ccccc3NC(=O)C2(C)C)cc1	1.71	i	i	i	7*	-31.9	120.5*	0.291*	140.3%*	55.5%*
CC1CCN(CCCOc2ccc(Cl)cc2Br)CC1	-4.46*	i	i	i	6*	-15.8	41.5*	0.484	i	i
Fc1ccc(CCNC(=S)Nc2ccc(F)c(Cl)c2)cc1	-3.66	i	i	i	9*	-24.9	48.5*	0.582	i	i
Brc1ccc2ncnc(NCc3ccccc3)c2c1	0.65	i	i	i	i	-9.9	.	.	.	.
N#Cc1c(-c2cccs2)nc(SCc2ccc(Cl)cc2)[nH]c1=O	-0.17	i	i	i	8*	-11.9	0.0	0.562	i	i
CCOc1ccc(Oc2cc(NC(=O)c3ccco3)cc([N+](=O)[O-])c2)cc1	.	i	.	.	.	.	.	.	.	.
CC(C)[C@@H](CSc1ccccc1)N1CCN(Cc2ccccc2)CCC1=O	0.68	i	i	i	i	-4.3	.	.	.	.
CCN1C(=O)CC(N2CCC(c3nc4ccccc4[nH]3)CC2)C1=O (configuration not stated)	-0.03	i	i	i	6*	-18.6	31.5*	0.464	i	73.0%*

Source: PubChem BioAssay (Johns Hopkins Ion Channel Center)
